Assays:
Set-up in all cases: dose 500 mg/kg
[1] = tested on: Mus musculus; assay: Effect on Ugt1a9 gene expression in male PXR null mouse liver at 500 mg/kg for 7 to 14 days dosed through vitamin E-deficient base diet by qPCR method; type: ADME, organism-based; conditions: in vivo, po
Outline: (§1)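 Male mice on vitamin E deficient diet, switched at eight weeks to the same diet with 500 mg/kg DL-α-tocopheryl acetate (controls kept deficient); killed at nine or 10 weeks, livers flash frozen. Hepatic mRNA by SYBR Green qPCR with 25 ng cDNA and 150 nM primers, triplicate reactions; comparative threshold cycle method against β-actin, fold change versus deficient diet; mean ± SEM, two-tailed t-test.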

[2] = tested on: Mus musculus; assay: Effect on Ugt1a6a gene expression in male PXR-humanized mouse liver at 500 mg/kg for 7 to 14 days dosed through vitamin E-deficient base diet by qPCR method; type: ADME, organism-based; conditions: in vivo, po; outline: as §1
[3] = tested on: Mus musculus; assay: Effect on Ugt1a7c gene expression in male PXR-humanized mouse liver at 500 mg/kg for 7 to 14 days dosed through vitamin E-deficient base diet by qPCR method; type: ADME, organism-based; conditions: in vivo, po; outline: as §1
[4] = tested on: Mus musculus; assay: Induction of Cyp4f18 gene expression in wild type mouse liver at 500 mg/kg for 7 to 14 days dosed through vitamin E-deficient base diet by qPCR method; type: ADME, organism-based; conditions: in vivo, po
Outline: (§2)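 Male mice (wild-type, Pxr-null, hPXR; NCI-bred) on vitamin E-deficient diet from 3 weeks of age; at 8 weeks half switched to same base diet supplemented with 500 mg/kg DL-α-tocopheryl acetate, rest kept deficient. Livers harvested at 9 and 10 weeks. qPCR: 25 ng cDNA, 150 nM each primer, SYBR Green, triplicate; comparative Ct vs β-actin; fold change enriched vs deficient diet; mean ± SEM, two-tailed unpaired t-test.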

[5] = tested on: Mus musculus; assay: Drug metabolism in male PXR null mouse assessed as urinary alpha-carboxymethylbutylhydroxychroman glucuronide level at 500 mg/kg for 7 to 14 days dosed through vitamin E-deficient base diet by UPLC-ESI-QTOFMS method based metabolomics analysis; type: ADME, organism-based, Urine; conditions: in vivo, po
[6] = tested on: Mus musculus; assay: Effect on Ugt1a9 gene expression in wild type mouse liver at 500 mg/kg for 7 to 14 days dosed through vitamin E-deficient base diet by qPCR method; type: ADME, organism-based; conditions: in vivo, po; outline: as §1
[7] = tested on: Mus musculus; assay: Induction of Cyp3a11 gene expression in male wild type mouse liver at 500 mg/kg for 7 to 14 days dosed through vitamin E-deficient base diet by qPCR method; type: ADME, organism-based; conditions: in vivo, po; outline: as §2
[8] = tested on: Mus musculus; assay: Induction of Cyp4f13 gene expression in male PXR null mouse liver at 500 mg/kg for 7 to 14 days dosed through vitamin E-deficient base diet by qPCR method; type: ADME, organism-based; conditions: in vivo, po; outline: as §2
[9] = tested on: Cyp2c55; assay: Induction of Cyp2c55 gene expression in male PXR null mouse liver at 500 mg/kg for 7 to 14 days dosed through vitamin E-deficient base diet by qPCR method; type: ADME, organism-based; conditions: po, read-out: FC; outline: as §1
[10] = tested on: Mus musculus; assay: Effect on Ugt1a1 gene expression in wild type mouse liver at 500 mg/kg for 7 to 14 days dosed through vitamin E-deficient base diet by qPCR method; type: ADME, organism-based; conditions: in vivo, po; outline: as §1
[11] = tested on: Mus musculus; assay: Effect on Ugt2b34 gene expression in male PXR null mouse liver at 500 mg/kg for 7 to 14 days dosed through vitamin E-deficient base diet by qPCR method; type: ADME, organism-based; conditions: in vivo, po; outline: as §1
[12] = tested on: Mus musculus; assay: Induction of Cyp3a11 gene expression in male PXR null mouse liver at 500 mg/kg for 7 to 14 days dosed through vitamin E-deficient base diet by qPCR method; type: ADME, organism-based; conditions: in vivo, po; outline: as §1
[13] = tested on: Cyp2c55; assay: Induction of Cyp2c55 gene expression in male PXR-humanized mouse liver at 500 mg/kg for 7 to 14 days dosed through vitamin E-deficient base diet by qPCR method; type: ADME, organism-based; conditions: po, read-out: FC; outline: as §1
[14] = tested on: Mus musculus; assay: Effect on Ugt2b34 gene expression in male PXR-humanized mouse liver at 500 mg/kg for 7 to 14 days dosed through vitamin E-deficient base diet by qPCR method; type: ADME, organism-based; conditions: in vivo, po; outline: as §1
[15] = tested on: Mus musculus; assay: Effect on Ugt2b5 gene expression in wild type mouse liver at 500 mg/kg for 7 to 14 days dosed through vitamin E-deficient base diet by qPCR method; type: ADME, organism-based; conditions: in vivo, po; outline: as §1
[16] = tested on: Mus musculus; assay: Induction of Cyp4f14 gene expression in wild type mouse liver at 500 mg/kg for 7 to 14 days dosed through vitamin E-deficient base diet by qPCR method; type: ADME, organism-based; conditions: in vivo, po; outline: as §2
[17] = tested on: Mus musculus; assay: Induction of Cyp2c39 gene expression in male PXR-humanized mouse liver at 500 mg/kg for 7 to 14 days dosed through vitamin E-deficient base diet by qPCR method; type: ADME, organism-based; conditions: in vivo, po; outline: as §1
[18] = tested on: Mus musculus; assay: Induction of Cyp4f16 gene expression in male PXR null mouse liver at 500 mg/kg for 7 to 14 days dosed through vitamin E-deficient base diet by qPCR method; type: ADME, organism-based; conditions: in vivo, po; outline: as §2
[19] = tested on: Mus musculus; assay: Effect on Ugt1a6a gene expression in male PXR null mouse liver at 500 mg/kg for 7 to 14 days dosed through vitamin E-deficient base diet by qPCR method; type: ADME, organism-based; conditions: in vivo, po; outline: as §1
[20] = tested on: Mus musculus; assay: Effect on Ugt1a1 gene expression in male PXR null mouse liver at 500 mg/kg for 7 to 14 days dosed through vitamin E-deficient base diet by qPCR method; type: ADME, organism-based; conditions: in vivo, po; outline: as §1
[21] = tested on: Mus musculus; assay: Induction of Cyp4f18 gene expression in male PXR null mouse liver at 500 mg/kg for 7 to 14 days dosed through vitamin E-deficient base diet by qPCR method; type: ADME, organism-based; conditions: in vivo, po; outline: as §2
[22] = tested on: Mus musculus; assay: Drug metabolism in male PXR null mouse assessed as urinary alpha-carboxyethylhydroxychroman glycine level at 500 mg/kg for 7 to 14 days dosed through vitamin E-deficient base diet by UPLC-ESI-QTOFMS method based metabolomics analysis; type: ADME, organism-based, Urine; conditions: in vivo, po
Outline: (§3)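 Male mice from three weeks of age on vitamin E deficient diet; at eight weeks, 24 h predose urine in metabolic cages, then half switched to the same diet supplemented with 500 mg/kg DL-α-tocopheryl acetate. 24 h urine collected at nine and 10 weeks. Urinary metabolites quantitated by UPLC-MRM on triple-quadrupole MS against authentic standards and calibration curves, normalized to urinary creatinine (µmol/mmol creatinine); mean ± SEM, two-tailed unpaired t-test.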

[23] = tested on: Mus musculus; assay: Effect on Ugt1a6b gene expression in wild type mouse liver at 500 mg/kg for 7 to 14 days dosed through vitamin E-deficient base diet by qPCR method; type: ADME, organism-based; conditions: in vivo, po; outline: as §1
[24] = tested on: Mus musculus; assay: Induction of Cyp4f16 gene expression in male PXR-humanized mouse liver at 500 mg/kg for 7 to 14 days dosed through vitamin E-deficient base diet by qPCR method; type: ADME, organism-based; conditions: in vivo, po; outline: as §2
[25] = tested on: Mus musculus; assay: Effect on Ugt1a10 gene expression in male PXR null mouse liver at 500 mg/kg for 7 to 14 days dosed through vitamin E-deficient base diet by qPCR method; type: ADME, organism-based; conditions: in vivo, po; outline: as §1
[26] = tested on: Mus musculus; assay: Induction of Cyp3a11 gene expression in male PXR-humanized mouse liver at 500 mg/kg for 7 to 14 days dosed through vitamin E-deficient base diet by qPCR method; type: ADME, organism-based; conditions: in vivo, po; outline: as §2
[27] = tested on: Mus musculus; assay: Drug metabolism in male PXR-humanized mouse assessed as urinary alpha-carboxyethylhydroxychroman glucuronide level at 500 mg/kg for 7 to 14 days dosed through vitamin E-deficient base diet by UPLC-ESI-QTOFMS method based metabolomics analysis; type: ADME, organism-based, Urine; conditions: in vivo, po; outline: as §3
[28] = tested on: Mus musculus; assay: Induction of Cyp4f14 gene expression in male PXR-humanized mouse liver at 500 mg/kg for 7 to 14 days dosed through vitamin E-deficient base diet by qPCR method; type: ADME, organism-based; conditions: in vivo, po; outline: as §2
[29] = tested on: Mus musculus; assay: Induction of Cyp4f15 gene expression in male PXR null mouse liver at 500 mg/kg for 7 to 14 days dosed through vitamin E-deficient base diet by qPCR method; type: ADME, organism-based; conditions: in vivo, po; outline: as §2

CC(=O)Oc1c(C)c(C)c2c(c1C)CCC(C)(CCCC(C)CCCC(C)CCCC(C)C)O2 (racemic) [alpha-TOCHOPHERYL ACETATE]
metabolite_detected: Drug metabolism [5] | Drug metabolism [22] | Drug metabolism [27]
Not Active: Activity [1] | Activity [2] | Activity [3] | Activity [4] | Activity [6] | Activity [8] | Activity [10] | Activity [11] | Activity [12] | Activity [14] | Activity [15] | Activity [16] | Activity [17] | Activity [18] | Activity [19] | Activity [20] | Activity [21] | Activity [23] | Activity [24] | Activity [25] | Activity [26] | Activity [28] | Activity [29]
Active: Activity [7]
2.9: fold induction [13]
2.2: fold induction [9]

Source: ChEMBL document CHEMBL3526106, “Cytochrome P450 regulation by α-tocopherol in Pxr-null and PXR-humanized mice” (Drug Metab Dispos, 2013)
